Measured values taken from ChEMBL document CHEMBL4396873, “Discovery of Potent, Selective, and Short-Acting Peptidic V2 Receptor Agonists” (J Med Chem, 2019).
Active and inactive are the calls of the source. The rule behind the calls is not given here. Numbered stars: 1 amine (or outer) side, 2 acyl side, 3 side chain; on linkers, the order of the positions; unused ones are H or OH. Bridge positions count the residues as written; N and C are the ends. Square brackets hold non-standard residues; d marks the D form. Peptide text beside a SMILES is read from it. * marks the point of attachment. Phe(4-Cl) = N[C@@H](Cc1ccc(Cl)cc1)C(=O)O; 2Thi = N[C@@H](Cc1cccs1)C(=O)O; Agmatine = N=C(N)NCCCCN*; X1 = O=C(CCC[*:2])[*:1]; NH(CH2)4NH2 = NCCCCN*; NEt2 = CCN(CC)*

Assays:
[1] = molecular target: Vasopressin V2 receptor (Rattus norvegicus) (UniProt Q00788); assay: Agonist activity at recombinant rat V2 receptor expressed in HEK293 cells measured after 5 hrs by cAMP response element driven luciferase reporter gene assay relative to control; format: functional, cell-based
Rattus norvegicus [2] = assay: Antidiuretic activity in hydrated-euvolemic Sprague-Dawley rat assessed as effective plasma concentration causing half-maximal suppression of urine output administered as iv infusion for 180 mins measured during compound dosing; format: functional, organism-based; settings: 3 h
Rattus norvegicus [3] = assay: Antidiuretic activity in hydrated-euvolemic Sprague-Dawley rat assessed as suppression of urine output by measuring cumulative urine weight administered as iv infusion for 180 mins measured during compound dosing; format: functional
Rattus norvegicus [4] = assay: Antidiuretic activity in hydrated-euvolemic Sprague-Dawley rat assessed as suppression of urine output by measuring cumulative urine weight at 30 pM administered as iv infusion for 180 mins measured up to 300 mins; format: functional
Rattus norvegicus [5] = assay: Antidiuretic activity in hydrated-euvolemic Sprague-Dawley rat assessed as suppression of urine output at MED administered as iv infusion for 180 mins measured during compound dosing relative to control; format: functional
Rattus norvegicus [6] = assay: Antidiuretic activity in hydrated-euvolemic Sprague-Dawley rat assessed as suppression of urine output at 30 pM administered as iv infusion for 180 mins measured after 5 hrs; format: functional, organism-based
Rattus norvegicus [7] = assay: Antidiuretic activity in iv dosed rat assessed as suppression of urine output relative to control; format: functional
Vasopressin V2 receptor [8] = molecular target: Vasopressin V2 receptor (Homo sapiens, UniProt P30518); assay: Agonist activity at recombinant human V2 receptor expressed in HEK293 cells measured after 5 hrs by cAMP response element driven luciferase reporter gene assay; format: functional, cell-based
Vasopressin V1a receptor = Vasopressin V1a receptor (Homo sapiens, UniProt P37288); assay: Agonist activity at recombinant human V1a receptor expressed in HEK293 cells up to 1000 nM measured after 5 hrs by luciferase reporter gene assay; format: cell-based; settings: hek293, 5 h
[9] = Clearance in Sprague-Dawley rat at 0.1 mg/kg, iv administered as cassette dose by LC-MS/MS analysis; format: ADME, organism-based; settings: in vivo
[10] = Non-renal clearance in nephrectomized Sprague-Dawley rat at 0.1 mg/kg, iv administered as cassette dose by LC-MS/MS analysis; format: ADME, organism-based; settings: in vivo
[11] = Protein binding in rat plasma at 200 to 1000 ng/ml measured after 15 mins by UC-LC/MS/MS analysis; format: ADME, cell-free; settings: read-out: PPB (converted)
Outline: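 Peptide spiked into rat plasma to final 200-1000 ng/mL, incubated 15 min at 37 °C, ultracentrifuged at 773,000 xg for 30 min at 37 °C; middle-layer sample quantified by LC/MS/MS; binding (%) = (Ci − Cm)/Ci × 100; quadruplicate.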

[12] = molecular target: Oxytocin receptor (Homo sapiens) (UniProt P30559); assay: Agonist activity at recombinant human oxytocin receptor expressed in HEK293 cells measured after 5 hrs by luciferase reporter gene assay
[13] = molecular target: Oxytocin receptor (Homo sapiens) (UniProt P30559); assay: Agonist activity at recombinant human oxytocin receptor expressed in HEK293 cells measured after 5 hrs by luciferase reporter gene assay relative to control; settings: read-out: Efficacy
[14] = molecular target: T1, Oxytocin receptor (Homo sapiens) (UniProt P30559); assay: Agonist activity at human OTR stably expressed in CHOK1 cells up to 10000 nM by NFAT-luciferase reporter gene assay; format: cell-based
T1 sequence (whole entry): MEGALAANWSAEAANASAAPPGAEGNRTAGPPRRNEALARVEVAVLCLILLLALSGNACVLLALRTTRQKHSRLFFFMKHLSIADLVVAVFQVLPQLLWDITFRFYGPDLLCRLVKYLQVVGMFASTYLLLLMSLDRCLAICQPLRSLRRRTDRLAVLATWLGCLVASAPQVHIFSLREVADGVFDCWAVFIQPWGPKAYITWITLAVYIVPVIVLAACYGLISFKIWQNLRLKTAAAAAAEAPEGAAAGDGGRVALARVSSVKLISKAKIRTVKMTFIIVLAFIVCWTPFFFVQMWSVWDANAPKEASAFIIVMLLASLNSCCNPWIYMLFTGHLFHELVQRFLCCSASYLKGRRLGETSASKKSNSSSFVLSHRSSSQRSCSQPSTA

Vasopressin V2 receptor [15] = molecular target: Vasopressin V2 receptor (Rattus norvegicus, UniProt Q00788); assay: Agonist activity at recombinant rat V2 receptor expressed in HEK293 cells measured after 5 hrs by cAMP response element driven luciferase reporter gene assay; format: functional, cell-based
[16] = Elimination half life in Sprague-Dawley rat at 0.1 mg/kg, iv administered as cassette dose by LC-MS/MS analysis; format: ADME, organism-based; settings: in vivo, read-out: beta t1/2
Rattus norvegicus [17] = assay: Antidiuretic activity in hydrated-euvolemic Sprague-Dawley rat assessed as suppression of urine output administered as iv infusion for 180 mins measured during compound dosing; format: functional, organism-based
Rattus norvegicus [18] = assay: Antidiuretic activity in hydrated-euvolemic Sprague-Dawley rat assessed as suppression of urine output by measuring cumulative urine weight at 30 to 100 pM administered as iv infusion for 180 mins measured up to 300 mins; format: functional
[19] = Half life in iv dosed Sprague-Dawley rat by LC-MS/MS analysis; format: ADME, organism-based; settings: in vivo
Rattus norvegicus [20] = assay: Antidiuretic activity in hydrated-euvolemic Sprague-Dawley rat assessed as suppression of urine output at 30 to 100 pM administered as iv infusion for 180 mins measured within 1 hr; format: functional, organism-based
Rattus norvegicus [21] = assay: Antidiuretic activity in hydrated-euvolemic Sprague-Dawley rat assessed as suppression of urine output at 30 pM administered as iv infusion for 180 mins measured immediately; format: functional, organism-based
[22] = Clearance in iv dosed over hydrated human; format: ADME, organism-based; settings: in vivo
[23] = Clearance in severe renal impairment patent; format: ADME; settings: human
Rattus norvegicus [24] = assay: Antidiuretic activity in hydrated-euvolemic Sprague-Dawley rat assessed as suppression of urine output at 30 to 100 pM administered as iv infusion for 180 mins measured after 1 hr; format: functional, organism-based

Chain of Vasopressin V2 receptor (Rattus norvegicus, UniProt Q00788) (Q00788 whole entry): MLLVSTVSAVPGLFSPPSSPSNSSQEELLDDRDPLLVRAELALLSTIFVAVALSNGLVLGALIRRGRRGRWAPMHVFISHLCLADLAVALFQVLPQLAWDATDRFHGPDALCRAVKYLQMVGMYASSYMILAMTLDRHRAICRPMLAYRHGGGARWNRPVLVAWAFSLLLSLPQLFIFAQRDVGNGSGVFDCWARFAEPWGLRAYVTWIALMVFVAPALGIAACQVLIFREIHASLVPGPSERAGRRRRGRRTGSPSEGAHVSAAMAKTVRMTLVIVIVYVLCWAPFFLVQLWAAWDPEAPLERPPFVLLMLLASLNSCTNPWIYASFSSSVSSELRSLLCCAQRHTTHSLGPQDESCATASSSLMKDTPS
Chain of Vasopressin V2 receptor (Rattus norvegicus) (Q00788 whole entry, the tested form may be a part): as the sequence (Q00788 whole entry) above
Chain of Vasopressin V1a receptor (P37288 whole entry): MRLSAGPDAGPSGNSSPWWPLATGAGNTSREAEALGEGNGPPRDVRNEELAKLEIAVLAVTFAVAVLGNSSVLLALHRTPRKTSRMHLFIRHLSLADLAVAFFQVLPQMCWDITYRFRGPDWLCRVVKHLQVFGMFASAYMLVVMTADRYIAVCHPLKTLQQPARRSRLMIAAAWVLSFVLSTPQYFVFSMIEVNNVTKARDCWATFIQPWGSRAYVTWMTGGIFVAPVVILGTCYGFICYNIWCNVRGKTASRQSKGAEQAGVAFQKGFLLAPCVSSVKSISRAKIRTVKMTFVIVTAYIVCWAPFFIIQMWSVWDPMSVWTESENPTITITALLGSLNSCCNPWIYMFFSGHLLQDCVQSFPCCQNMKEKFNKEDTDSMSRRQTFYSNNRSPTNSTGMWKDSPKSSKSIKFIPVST
Chain of Vasopressin V2 receptor (Homo sapiens, UniProt P30518) (P30518 whole entry): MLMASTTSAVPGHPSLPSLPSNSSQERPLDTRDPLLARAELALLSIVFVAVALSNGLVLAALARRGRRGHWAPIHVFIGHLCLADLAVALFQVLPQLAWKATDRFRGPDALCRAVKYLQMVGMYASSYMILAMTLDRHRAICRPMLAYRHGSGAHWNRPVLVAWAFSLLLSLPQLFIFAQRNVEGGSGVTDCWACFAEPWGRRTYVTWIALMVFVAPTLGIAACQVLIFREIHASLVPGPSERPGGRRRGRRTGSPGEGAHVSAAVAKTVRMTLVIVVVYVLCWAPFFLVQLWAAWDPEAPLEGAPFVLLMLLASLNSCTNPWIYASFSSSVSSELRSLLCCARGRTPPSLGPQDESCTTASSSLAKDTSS

| Structure (SMILES) | Efficacy [1] [%] | EC50 (Rattus norvegicus [2]) [nM] | Activity (Vasopressin V1a receptor) | clearance [9] [mL/min/kg] | CL [10] [%] | fraction unbound at […] [11] | Activity [14] | EC50 (Vasopressin V2 receptor [15]) [nM] | half-life [16] [min] | half-life [19] [min] | Activity (Rattus norvegicus [3]) [g] | Activity (Rattus norvegicus [5]) [%] | Activity (Rattus norvegicus [17]) | Activity (Rattus norvegicus [18]) [g] | other results |
| --- | --- | --- | --- | --- | --- | --- | --- | --- | --- | --- | --- | --- | --- | --- | --- |
| CC(C)[C@@H]1NC(=O)[C@H](Cc2cccs2)NC(=O)[C@H](Cc2ccc(O)cc2)NC(=O)CCCSC[C@@H](C(=O)N2CCC[C@H]2C(=O)NCCCCN)NC(=O)[C@H](CC(N)=O)NC1=O (Y[2Thi]VNCP-{NH(CH2)4NH2}; linker N-5 via X1) | – | – | Not Active | 7.2 | 18 | 0.58 | – | – | – | – | – | – | – | – | EC50 (Vasopressin V2 receptor [8]): 0.19 nM; EC50 [12]: 650 nM; Emax [13]: 28% |
| CC(C)[C@@H]1NC(=O)[C@H](Cc2cccs2)NC(=O)[C@H](Cc2ccc(Cl)cc2)NC(=O)CCCSC[C@@H](C(=O)N2CCC[C@H]2C(=O)NCCCCNC(=N)N)NC(=O)[C@H](CC(N)=O)NC1=O ([Phe(4-Cl)][2Thi]VNCP-Agmatine; linker N-5 via X1) | 99 | 0.00064 | Not Active | 14 | 57 | 0.15 | inactive | 0.02 | 16 | 20 | 5 | 80 | Dose-dependent effect | 1.3 | Activity (Rattus norvegicus [20]): inactive; Activity (Rattus norvegicus [21]): inactive |
| NC(=O)CC[C@@H]1NC(=O)[C@H](Cc2ccccc2)NC(=O)[C@H](Cc2ccc(O)cc2)NC(=O)CCSSC[C@@H](C(=O)N2CCC[C@H]2C(=O)N[C@H](CCCN=C(N)N)C(=O)NCC(N)=O)NC(=O)[C@H](CC(N)=O)NC1=O [DESMOPRESSIN] | – | – | – | – | 11 | 0.59 | – | 0.03 | – | – | – | – | – | – | clearance [22]: 1.7 mL/min/kg; clearance [23]: 0.69 mL/min/kg |

More lines, main results first:

| Efficacy [1] [%] | EC50 (Rattus norvegicus [2]) [nM] | Activity (Vasopressin V1a receptor) | clearance [9] [mL/min/kg] | CL [10] [%] | fraction unbound at […] [11] | Activity [14] | EC50 (Vasopressin V2 receptor [15]) [nM] | half-life [16] [min] | half-life [19] [min] | Structure (SMILES) | Activity (Rattus norvegicus [3]) [g] | Activity (Rattus norvegicus [5]) [%] | Activity (Rattus norvegicus [17]) | Activity (Rattus norvegicus [18]) [g] | other results |
| --- | --- | --- | --- | --- | --- | --- | --- | --- | --- | --- | --- | --- | --- | --- | --- |
| 100 | 0.00032 | – | – | – | – | – | – | – | – | N=C(N)NCCC[C@@H](NC(=O)[C@@H]1CCCN1C(=O)[C@@H]1CSSCCC(=O)N[C@@H](Cc2ccc(O)cc2)C(=O)N[C@@H](Cc2ccccc2)C(=O)N[C@@H](CCC(N)=O)C(=O)N[C@@H](CC(N)=O)C(=O)N1)C(=O)NCC(N)=O [DESMOPRESSIN] | 5.2 | 80 | – | – | Activity (Rattus norvegicus [4]): 0.99 g; Activity (Rattus norvegicus [6]): Active; Activity (Rattus norvegicus [7]): 48% |
| 91 | 0.00043 | Not Active | 42 | 60 | 0.08 | inactive | 0.05 | 6.4 | 12 | CCN(CC)C(=O)[C@@H](CCCNC(=N)N)NC(=O)[C@@H]1CCCN1C(=O)[C@@H]1CSCCCC(=O)N[C@@H](Cc2ccc(Cl)cc2)C(=O)N[C@@H](Cc2cccs2)C(=O)N[C@@H](C(C)C)C(=O)N[C@@H](CC(N)=O)C(=O)N1 ([Phe(4-Cl)][2Thi]VNCP[dR]-NEt2; linker N-5 via X1) | 5 | 80 | Dose-dependent effect | 1 | Activity (Rattus norvegicus [24]): inactive |
